Experimental findings from ChEMBL document CHEMBL3739417, “Synthesis and biological evaluation of novel 4,5-disubstituted 2H-1,2,3-triazoles as cis-constrained analogues of combretastatin A-4” (2015) are described below.

Test [1] is described as follows: Cell cycle arrest in rat 9LSF cells assessed as accumulation at G2/M phase at 50 nM after 24 hrs by propidium iodide based flow cytometry. Format: functional. Put shortly: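 9LSF rat gliosarcoma cells were exposed to 50 nM compound for 24 h alongside untreated controls. Cells were then trypsinized, counted, rinsed in PBS and fixed in ice-cold 70% EtOH/PBS at 10⁶ cells/mL, then held at 4°C. For analysis, 10⁶ cells were pelleted, rinsed three times in PBS and resuspended in 1 mL PBS with 1 µL PI (12.5 mg/mL stock in DMSO). The G2/M fraction was read by flow cytometry.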
Background: In flow cytometry, cells or beads pass a laser one at a time.

Test [2] is described as follows: Inhibition of colony formation in rat 9LSF cells after 24 hrs by crystal violet staining. Format: functional. As to conditions: read-out: LD50 (the source's name). Put shortly: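 9LSF rat gliosarcoma cells exposed for 24 hours at 1 nM, 3 nM, 10 nM, 30 nM, 100 nM, 1 μM or 10 μM. Then trypsinized, counted, seeded in triplicate and incubated at 37°C until colonies exceeded 50 cells. Flasks with fewer than 50,000 cells got 50,000 lethally irradiated A549 feeder cells first. Colonies fixed, crystal violet-stained and counted. LD50 from four-parameter logistic fit, mean ± SEM of 3 independent experiments.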

Calls of active or inactive are those of the source. The calls are words filed in the database; no cut-off is given here.

Regarding `COc1ccc(-c2n[nH]nc2-c2cc(OC)c(OC)c(OC)c2)cc1O`, the outcome in test [1] was Active. Moreover, in test [2], the CC50 came out at 7.5 nM.
